In brackets after ≈: the same amount, converted by molar mass.
Assays:
Format in all cases: functional
Escherichia coli [1] = assay: Evaluated for the minimum inhibitory concentration against Escherichia coli UB 1005
Method in brief: (§1)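 MIC by serial 2-fold dilution in Mueller-Hinton broth; results given as minimum inhibitory concentrations (nmol/mL).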

Escherichia coli [2] = assay: Evaluated for the in vivo activity in mice against Escherichia coli 257
Streptococcus pneumoniae [3] = assay: Minimum inhibitory concentration against Streptococcus pneumoniae 6301
Method in brief: (§2)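 Broth MIC determination: serial 2-fold dilutions in Mueller-Hinton broth by standard methodology; the lowest concentration inhibiting growth is reported as the MIC, in nmol/mL.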

Staphylococcus aureus [4] = assay: Minimum inhibitory concentration against Staphylococcus aureus 95 (Methicillin-resistant, high-level beta-lactamase producer)
Method in brief: (§3)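 Serial 2-fold broth dilution in Mueller-Hinton broth, run by standard methodology; read-out is the minimum inhibitory concentration (MIC).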

Pseudomonas aeruginosa [5] = assay: Evaluated for the minimum inhibitory concentration against Pseudomonas aeruginosa 18S/H (Class Id beta-lactamase overproducer); method in brief: as §1
Streptococcus pyogenes [6] = assay: Minimum inhibitory concentration against Streptococcus pyogenes 4; method in brief: as §2
Pseudomonas aeruginosa [7] = assay: Minimum inhibitory concentration against Pseudomonas aeruginosa ATCC 27853; method in brief: as §2
Proteus vulgaris [8] = assay: Evaluated for the minimum inhibitory concentration against Proteus vulgaris 1028 BC (Class Ic beta-lactamase overproducer; method in brief: as §1
Streptococcus pyogenes [9] = assay: Evaluated for the in vivo activity in mice against streptococcus pyogenes 4
Proteus vulgaris [10] = assay: Minimum inhibitory concentration against Proteus vulgaris 1028 BC (Class Ic beta-lactamase overproducer); method in brief: as §2
Staphylococcus aureus [11] = assay: Evaluated for the minimum inhibitory concentration against Staphylococcus aureus 1059B ( inducible, high level beta-lactamase producer); method in brief: as §3
Pseudomonas aeruginosa [12] = assay: Evaluated for the minimum inhibitory concentration against Pseudomonas aeruginosa 18S/H ( Class Id beta-lactamase overproducer); method in brief: as §1
Escherichia coli [13] = assay: Evaluated for in Vitro activity against Escherichia coli DC-O; method in brief: as §1
Micrococcus luteus = assay: Evaluated for in Vitro activity against Micrococcus luteus PCI; method in brief: as §1
Streptococcus pneumoniae [14] = assay: Evaluated for in Vitro activity against Streptococcus pneumoniae 6301; method in brief: as §1
Staphylococcus aureus [15] = assay: Evaluated for the minimum inhibitory concentration against Staphylococcus aureus 95 (Methicillin-resistant, high-level beta-lactamase producer); method in brief: as §3
Proteus vulgaris [16] = assay: Evaluated for the minimum inhibitory concentration against Proteus vulgaris 1028 BC; method in brief: as §3
Pseudomonas aeruginosa [17] = assay: In vitro antibacterial activity was determined against Pseudomonas aeruginosa ATCC 27853; method in brief: as §2
Staphylococcus aureus [18] = assay: In vitro antibacterial activity was determined against Staphylococcus aureus 95 (Methicillin-resistant, high-level beta-lactamase producer); method in brief: as §3
Streptococcus pyogenes [19] = assay: In vitro antibacterial activity was determined against Streptococcus pyogenes 4; method in brief: as §2
Proteus mirabilis = assay: In vitro antibacterial activity was determined against Proteus mirabilis 90; method in brief: as §1
Escherichia coli [20] = assay: In vitro antibacterial activity was determined against Escherichia coli TEM-1 (TEM-1 (class IIIa) beta-lactamase producer); method in brief: as §1
Escherichia coli [21] = assay: In vitro antibacterial activity was determined against Escherichia coli UB 1005; method in brief: as §1
Pseudomonas aeruginosa [22] = assay: In vitro antibacterial activity was determined against Pseudomonas aeruginosa 18S/H ( Class Id beta-lactamase overproducer); method in brief: as §2
Citrobacter freundii = assay: In vitro antibacterial activity was determined against Citrobacter freundii BS-16; method in brief: as §1
Enterobacter cloacae [23] = assay: In vitro antibacterial activity was determined against Enterobacter cloacae P99; method in brief: as §1
Proteus vulgaris [24] = assay: In vitro antibacterial activity was determined against Proteus vulgaris 1028 BC ( Class Ic beta-lactamase overproducer; method in brief: as §1
Enterococcus faecalis = assay: In vitro antibacterial activity was determined against Enterococcus faecalis ATCC 29212; method in brief: as §1
Staphylococcus aureus [25] = assay: In vitro antibacterial activity was determined against Staphylococcus aureus ATCC 29213 ( inducible, low level beta-lactamase producer); method in brief: as §2
Staphylococcus aureus [26] = assay: In vitro antibacterial activity was determined against Staphylococcus aureus 1059B ( inducible, high level beta-lactamase producer); method in brief: as §2
Streptococcus pneumoniae [27] = assay: In vitro antibacterial activity was determined against Streptococcus pneumoniae 6301; method in brief: as §2
Serratia marcescens = assay: In vitro antibacterial activity was determined against Serratia marcescens 1071; method in brief: as §2
Enterobacter cloacae [28] = assay: Evaluated for the minimum inhibitory concentration against Enterobacter cloacae P99 ( Class Ia beta-lactamase overproducer); method in brief: as §1
Escherichia coli [29] = assay: Evaluated for the minimum inhibitory concentration against Escherichia coli TEM-1; method in brief: as §3

For `CO/N=C(\C(=O)N[C@@H]1C(=O)N2C(C(=O)O)=C(COC(C)=O)CS[C@H]12)c1csc(N)n1` [CEFOTAXIME], the MIC (Escherichia coli [1]) was 0.06 µg/mL (≈ 0.132 µM), the ED50 (Escherichia coli [2]) was 1.7 mg/kg and the MIC (Streptococcus pneumoniae [3]) was 0.016 µg/mL (≈ 0.0351 µM). The MIC (Staphylococcus aureus [4]) was 32 µg/mL (≈ 70.3 µM), the MIC (Pseudomonas aeruginosa [5]) was 128 µg/mL (≈ 281 µM) and the MIC (Streptococcus pyogenes [6]) was under 0.008 µg/mL. The MIC (Pseudomonas aeruginosa [7]) was 64 µg/mL (≈ 141 µM), the MIC (Proteus vulgaris [8]) was 16 µg/mL (≈ 35.1 µM) and the ED50 (Streptococcus pyogenes [9]) was 5.2 mg/kg.
`CCn1cc(C(=O)OCC2=C(C(=O)O)N3C(=O)[C@@H](NC(=O)COc4ccccc4)C3SC2)c(=O)c2cc(F)c(-n3cccc3)cc21` (stereo partly drawn) was tested, and the MIC (Proteus vulgaris [10]) was 16 µg/mL (≈ 24.7 µM), the MIC (Streptococcus pneumoniae [3]) was 2 µg/mL (≈ 3.09 µM) and the MIC (Staphylococcus aureus [4]) was 0.5 µg/mL (≈ 0.773 µM). For the same compound, the MIC (Pseudomonas aeruginosa [5]) was 128 µg/mL (≈ 198 µM), the MIC (Streptococcus pyogenes [6]) was 2 µg/mL (≈ 3.09 µM) and the MIC (Pseudomonas aeruginosa [7]) was over 128 µg/mL.
For `CCn1cc(C(=O)OCC2=C(C(=O)O)N3C(=O)[C@@H](NC(=O)COc4ccccc4)C3SC2)c(=O)c2cc(F)c(N3CCSCC3)cc21` (stereo partly drawn), the MIC (Staphylococcus aureus [11]) was 0.25 µg/mL (≈ 0.366 µM), the MIC (Proteus vulgaris [10]) was 1 µg/mL (≈ 1.46 µM) and the MIC (Streptococcus pneumoniae [3]) was 2 µg/mL (≈ 2.93 µM). For the same compound, the MIC (Staphylococcus aureus [4]) was 0.5 µg/mL (≈ 0.732 µM), the MIC (Pseudomonas aeruginosa [5]) was 64 µg/mL (≈ 93.7 µM) and the MIC (Streptococcus pyogenes [6]) was 4 µg/mL (≈ 5.86 µM). It also gave an MIC (Pseudomonas aeruginosa [7]) of 128 µg/mL (≈ 187 µM).
`CCn1cc(C(=O)O)c(=O)c2cc(F)c(N3CCCC3)cc21` showed an MIC (Pseudomonas aeruginosa [12]) of 128 µg/mL (≈ 421 µM), an MIC (Streptococcus pneumoniae [3]) of over 128 µg/mL and an MIC (Staphylococcus aureus [4]) of 0.063 µg/mL (≈ 0.207 µM). The MIC (Pseudomonas aeruginosa [7]) was over 128 µg/mL and the MIC (Proteus vulgaris [8]) was 1 µg/mL (≈ 3.29 µM).
With `CO/N=C(/C(=O)N[C@@H]1C(=O)N2C(C(=O)O)=C(CO)CSC12)c1csc(N)n1` (stereo partly drawn) the MIC (Escherichia coli [13]) was 0.597 µM (≈ 0.247 µg/mL), the MIC (Micrococcus luteus) was 0.597 µM (≈ 0.247 µg/mL) and the MIC (Streptococcus pneumoniae [14]) was 0.0746 µM (≈ 0.0308 µg/mL).
With `CN1CCN(c2c(F)cc3c(=O)c(C(=O)OCC4=C(C(=O)O)N5C(=O)[C@@H](NC(=O)/C(=N/OCC(=O)O)c6csc(N)n6)C5SC4)cn(CCF)c3c2F)CC1` (stereo partly drawn) the MIC (Staphylococcus aureus [15]) was 1 µg/mL (≈ 1.24 µM), the MIC (Pseudomonas aeruginosa [12]) was 4 µg/mL (≈ 4.95 µM) and the MIC (Streptococcus pneumoniae [3]) was 0.5 µg/mL (≈ 0.618 µM). For the same compound, the MIC (Streptococcus pyogenes [6]) was 0.5 µg/mL (≈ 0.618 µM), the MIC (Pseudomonas aeruginosa [7]) was 32 µg/mL (≈ 39.6 µM) and the MIC (Proteus vulgaris [8]) was 0.25 µg/mL (≈ 0.309 µM).
For `CCn1cc(C(=O)OCC2=C(C(=O)O)N3C(=O)[C@@H](NC(=O)/C(=N/OC)c4csc(N)n4)C3SC2)c(=O)c2ccc(C)nc21` (stereo partly drawn), the MIC (Proteus vulgaris [10]) was 4 µg/mL (≈ 6.37 µM), the MIC (Staphylococcus aureus [4]) was 8 µg/mL (≈ 12.7 µM) and the MIC (Pseudomonas aeruginosa [5]) was 64 µg/mL (≈ 102 µM). For the same compound, the MIC (Pseudomonas aeruginosa [7]) was over 128 µg/mL.
For `O=C(COc1ccccc1)N[C@@H]1C(=O)N2C(C(=O)O)=C(COC(=O)c3cn(-c4ccc(F)cc4)c4cc5c(cc4c3=O)OCO5)CSC12` (stereo partly drawn), the MIC (Proteus vulgaris [16]) was 64 µg/mL (≈ 95 µM), the MIC (Pseudomonas aeruginosa [12]) was 64 µg/mL (≈ 95 µM) and the MIC (Streptococcus pneumoniae [3]) was 1 µg/mL (≈ 1.48 µM). The MIC (Staphylococcus aureus [4]) was 64 µg/mL (≈ 95 µM), the MIC (Streptococcus pyogenes [6]) was 2 µg/mL (≈ 2.97 µM) and the MIC (Pseudomonas aeruginosa [7]) was over 128 µg/mL.
`CCn1cc(C(=O)OCC2=C(C(=O)O)N3C(=O)[C@@H](NC(=O)Cc4cccs4)C3SC2)c(=O)c2cc3c(cc21)OCO3` (stereo partly drawn) gave an MIC (Proteus vulgaris [10]) of 0.25 µg/mL (≈ 0.418 µM), an MIC (Staphylococcus aureus [4]) of 4 µg/mL (≈ 6.69 µM) and an MIC (Pseudomonas aeruginosa [5]) of 8 µg/mL (≈ 13.4 µM). It also gave an MIC (Pseudomonas aeruginosa [7]) of over 128 µg/mL.
`CC(=O)OCC1=C(C(=O)O)N2C(=O)[C@@H](NC(=O)COc3ccccc3)C2SC1` (stereo partly drawn) gave an MIC (Pseudomonas aeruginosa [17]) of over 128 µg/mL, an MIC (Staphylococcus aureus [18]) of over 128 µg/mL and an MIC (Streptococcus pyogenes [19]) of 0.063 µg/mL (≈ 0.155 µM). It also gave an MIC (Proteus mirabilis) of 64 µg/mL (≈ 157 µM), an MIC (Escherichia coli [20]) of over 128 µg/mL and an MIC (Escherichia coli [21]) of 64 µg/mL (≈ 157 µM). For the same compound, the MIC (Pseudomonas aeruginosa [22]) was over 128 µg/mL, the MIC (Citrobacter freundii) was over 128 µg/mL and the MIC (Enterobacter cloacae [23]) was over 128 µg/mL. The MIC (Proteus vulgaris [24]) was over 128 µg/mL, the MIC (Enterococcus faecalis) was 64 µg/mL (≈ 157 µM) and the MIC (Staphylococcus aureus [25]) was 0.5 µg/mL (≈ 1.23 µM). For the same compound, the MIC (Staphylococcus aureus [26]) was 0.25 µg/mL (≈ 0.615 µM), the MIC (Streptococcus pneumoniae [27]) was 0.25 µg/mL (≈ 0.615 µM) and the MIC (Serratia marcescens) was over 128 µg/mL.
`CCn1cc(C(=O)OCC2=C(C(=O)O)N3C(=O)[C@@H](NC(=O)COc4ccccc4)C3SC2)c(=O)c2cc(F)c(N3CCN(C=O)CC3)cc21` (stereo partly drawn) gave an MIC (Enterobacter cloacae [28]) of 2 µg/mL (≈ 2.88 µM), an MIC (Escherichia coli [1]) of 128 µg/mL (≈ 185 µM) and an MIC (Pseudomonas aeruginosa [12]) of 8 µg/mL (≈ 11.5 µM). It also gave an MIC (Proteus vulgaris [10]) of 4 µg/mL (≈ 5.77 µM), an MIC (Staphylococcus aureus [4]) of 2 µg/mL (≈ 2.88 µM) and an MIC (Pseudomonas aeruginosa [7]) of 128 µg/mL (≈ 185 µM).
`CCn1cc(C(=O)O)c(=O)c2ccc(C)nc21` [NALIDIXIC ACID] gave an MIC (Escherichia coli [29]) of 4 µg/mL (≈ 17.2 µM), an MIC (Proteus vulgaris [10]) of 2 µg/mL (≈ 8.61 µM) and an MIC (Streptococcus pneumoniae [3]) of 128 µg/mL (≈ 551 µM). The MIC (Staphylococcus aureus [4]) was 8 µg/mL (≈ 34.4 µM), the MIC (Pseudomonas aeruginosa [5]) was 32 µg/mL (≈ 138 µM) and the MIC (Streptococcus pyogenes [6]) was 128 µg/mL (≈ 551 µM). The MIC (Pseudomonas aeruginosa [7]) was 128 µg/mL (≈ 551 µM).

From ChEMBL document CHEMBL1125107, “Cephalosporin 3'-quinolone esters with a dual mode of action” (J Med Chem, 1990)
